Hits are enriched below; roughly 1.4% of the tested compounds scored in any of these assays.
CR mimetic SO: lowers age-related superoxide in aged yeast cells; AID 2690; actives 0.18% (n = 330,000); superoxide response (% of plate mean), % at 10 µM; S. cerevisiae aged cells, superoxide DHE fluorescence; stronger effect = lower value;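 active means superoxide response under a set limit, about three screen SD below normal, cut at about 65% in these data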;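 further: yeast aged for seven days with compound at 30 °C before DHE staining; 100% = average MFI of all compound-treated wells on the plate with controls excluded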
IDE cell inh: inhibitors of human insulin-degrading enzyme in cells; HEK cells, FAbetaB cleavage, fluorescence polarization; inhibition, % at 5.59 µM; actives 0.41% (n = 320,000);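 active means percent inhibition above the average of all tested compounds plus 3 SD, set per screening campaign, cut at about 16% in these data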;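 further: IDE supplied by intact live HEK cells; FP after avidin binding of uncleaved biotin substrate so inhibition keeps polarization high; 0% = DMSO wells and 100% = 60 µM reference IDE inhibitor Ii1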
Tb MetRS inh: Trypanosoma brucei MetRS inhibition | purified T. brucei MetRS, ATP depletion, Kinase-Glo luminescence | inhibition, % at 11.9 µM | actives 0.4% (n = 360,000);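 active means inhibition above a per-plate cutoff of the control wells' mean inhibition plus 3 SD, cut at about 5.5% in these data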;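 further: 0% = DMSO wells median and 100% = median of wells with control inhibitor compound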
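Material – parasite MetRS enzyme · Medium – HEPES-MgCl2-KCl buffer plus DTT, spermine, BSA, pyrophosphatase · Reagent – ATP, methionine and E. coli bulk tRNA substrates · Times – 15 min enzyme-compound preincubation, 2 h reaction, 10 min detection, 25 °C · Measured by – luminescence of leftover ATP · Evaluation – percent inhibition relative to median high and low control wells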
Efflux pump inh: inhibitors of Candida antifungal efflux pumps expressed in yeast; S. cerevisiae Candida pump triplex, Nile Red efflux; inhibition, % at 10 µM; actives 0.44% (n = 330,000); AID 485275;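 active means plate passing quality check with inhibition over a set limit, or well fluorescence over plate mean plus 4 SD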;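 further: Nile Red retained in pooled yeast measured as flow cytometry median fluorescence; 0% = buffer negative control and 100% = Enniatin B positive control; higher means more Nile Red kept so more efflux inhibition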
HDAC3 inhib: blocks human histone deacetylase 3; inhibition, % at 8.3 µM; recombinant HDAC3, fluorogenic peptide/trypsin coupled, fluorescence; O15379; actives 0.15% (n = 320,000); AID 2718; in the data active means inhibition above about 26%, passing the limit was not always enough
Target sequence (O15379 whole entry, looked up): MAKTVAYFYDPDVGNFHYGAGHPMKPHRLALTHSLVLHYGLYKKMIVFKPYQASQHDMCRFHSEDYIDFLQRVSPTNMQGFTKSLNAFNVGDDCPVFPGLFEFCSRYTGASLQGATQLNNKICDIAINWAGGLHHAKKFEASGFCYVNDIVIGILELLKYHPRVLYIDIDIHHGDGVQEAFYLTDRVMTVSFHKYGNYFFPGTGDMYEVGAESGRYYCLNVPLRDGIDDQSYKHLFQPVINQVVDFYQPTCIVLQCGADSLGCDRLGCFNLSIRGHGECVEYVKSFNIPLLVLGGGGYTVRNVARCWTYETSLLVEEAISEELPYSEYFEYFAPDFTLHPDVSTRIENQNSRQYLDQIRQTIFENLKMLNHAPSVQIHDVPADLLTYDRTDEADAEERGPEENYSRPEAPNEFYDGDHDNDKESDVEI
IDE cell activ: activators of human insulin-degrading enzyme in cells. HEK cells, FAbeta-B cleavage, fluorescence polarization; 0% vehicle, 100% cell-free pure enzyme wells. AID 493087. actives 0.073% (n = 340,000). activation, % at 5.96 µM;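 active means activation above the mean of all tested compounds plus 3 SD, set per screening campaign, cut at about 17% in these data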
Superoxide pick: yeast aging superoxide inhibition, cherry pick confirmation | shares compounds with CR mimetic SO | S. cerevisiae aging, superoxide DHE fluorescence; stronger effect = lower value | superoxide response (% of plate), % at 10 µM | actives 1% (n = 850) | AID 434994;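 active means superoxide signal below 65% of the plate average of sample wells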;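 further: cells aged with compound for 7 days at 30 degrees C before staining; 100% equals mean DHE fluorescence of all compound wells on the plate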
DHE fluor count: counter-screen for compounds affecting DHE oxidation and fluorescence in yeast | shares compounds with CR mimetic SO | S. cerevisiae BY4741, flow cytometry; stronger effect = lower value | fluorescence response, % at 10 µM | 850 tested, under 10 active;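 active means fluorescence response below 15%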;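 further: percent of the mean fluorescence averaged over all compound wells on the plate; lower means stronger quenching of DHE signal or ROS scavenging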
IDE inh confirm: confirmation of human insulin-degrading enzyme inhibitors in cells; shares compounds with IDE cell inh; HEK cells, FAbetaB cleavage, fluorescence polarization; inhibition, % at 5.59 µM; actives 51% (n = 1,200); AID 435028;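 active means mean inhibition across triplicate wells above the cutoff set by the earlier primary insulin-degrading enzyme screen, cut at about 16% in these data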;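 further: 0% = DMSO wells and 100% = 60 µM reference IDE inhibitor Ii1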
HEK293 tox: kills HEK cells in IDE inhibitor counter-screen | shares compounds with IDE cell inh | inhibition, % at 5.59 µM | HEK293 cytotoxicity, ATP luminescence | actives 28% (n = 1,200); in the data active means inhibition above about 22%;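 further: 0% = vehicle wells and 100% = reference cytotoxic drug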
* marks the source's active call; other numbers are inactive results; . = not tested or not shown.

SMILES | CR mimetic SO | IDE cell inh | Tb MetRS inh | Efflux pump inh | HDAC3 inhib | IDE cell activ | Superoxide pick | DHE fluor count | others
NS(=O)(=O)c1ccc(N2CCNCC2)cc1 | 112 | -2 | -1 | 0 | 4 | 6 | . | .
COc1cc(/C=C/c2nc3ccccc3c(=O)n2-c2ccccc2O)ccc1O | 102 | 60* | 1 | 0 | -4 | -61 | . | . | IDE inh confirm=128*;HEK293 tox=15
O=c1[nH]c(O)c(C=Nc2ccc(F)c(Cl)c2)c(=O)[nH]1 | 60* | -6 | 0 | 0 | -4 | 2 | 104 | 93
Cc1ccc(N2C(=O)NC(=O)/C(=C/c3ccoc3)C2=O)cc1 | . | . | 0 | . | . | -27 | . | .
C#C[C@]1(O)CCC2C3CCC4=C/C(=N/OCC(=O)NC(C)C(=O)NC(CCSC)C(=O)O)CC[C@]4(C)C3CC[C@@]21C (stereo partly drawn) | 77 | 0 | 0 | 1 | 0 | 4 | . | .
O=C1NC(=O)N(c2ccc3c(c2)OCO3)C(=O)/C1=C\c1ccc(N2CCCCC2)o1 | 102 | 19* | 0 | 0 | 17 | -34 | . | . | IDE inh confirm=21*;HEK293 tox=14
S=C(NCCc1ccccc1)N1Cc2ccccc2-n2nncc2C1 | . | . | 0 | . | . | . | . | .
Cc1cc(OCC(=O)NC(Cc2ccc(Cl)cc2)C(=O)O)c2c3c(c(=O)oc2c1)CCCC3 (stereo not drawn) | 110 | 2 | -2 | 0 | -28 | 7 | . | .
CCN(CC)C1=NC(=[N+](CC)CC)c2ccccc21 | 75 | 4 | 0 | 0 | 5 | 4 | . | .
O=c1[nH]c(=O)n(-c2cccc3ccccc23)c(O)c1/C=N/N1CCCCC1c1cccnc1 (stereo not drawn) | 87 | 7 | -1 | 0 | 0 | 1 | . | .
C[C@]12CCC3C(CC[C@H]4C[C@H](N)CC[C@]34C)C1CC[C@H]2O (stereo partly drawn) | 113 | 2 | -1 | 0 | -3 | 1 | 103 | 96
C/C(=N\N1CCCCCC1)c1c(O)n(-c2ccccc2)c(=O)[nH]c1=O | 116 | 4 | 0 | 0 | -3 | 0 | . | .
CCc1cc(=O)oc2c(C)c(OCC(=O)N3C[C@H]4C[C@@H](C3)c3cccc(=O)n3C4)ccc12 | 107 | 0 | 1 | 0 | -3 | -1 | . | .
O=C1NC(=O)N(c2cccc(Br)c2)C(=O)/C1=C/c1ccsc1 | 130 | 22* | -1 | 0 | 1 | 1 | . | . | IDE inh confirm=6;HEK293 tox=5
CC(=O)O[C@@H]1CC[C@]2(C)C3CC[C@@]4(C)C(C[C@@H](O)[C@@H]4O)C3[C@@H](OC(C)=O)C[C@H]2C1 (stereo partly drawn) | 104 | 5 | 0 | 0 | -1 | -2 | 110 | 112
CCC1C(c2ccccc2)NC(c2ccccc2)CC1(O)c1ccc(F)cc1 (stereo not drawn) | 98 | 5 | 0 | 0 | 3 | 6 | . | .
COc1cc(/C=C/c2nc3ccccc3c(=O)n2-c2cccc(O)c2)ccc1O | 108 | 65* | 0 | 0 | -7 | -114 | . | . | IDE inh confirm=153*;HEK293 tox=19
C[C@]1(O)CCC2C3CC[C@@H]4CC(=O)CC[C@]4(C)C3CC[C@@]21C (stereo partly drawn) | 61* | 2 | 0 | 0 | 0 | -5 | 88 | 94
CC1(C)OC(c2ccccc2)=C/C(=C/C=C2C(=O)NC(=S)NC2=O)O1 | 111 | 21* | . | 0 | 6 | . | . | . | IDE inh confirm=142*;HEK293 tox=14
O=C(c1ccccc1)C1NC1c1ccccc1 (stereo not drawn) | 87 | 3 | 0 | 0 | 0 | 20* | . | .
CCC1C2Cc3ccc(O)cc3C1(CC)CCN2C (stereo not drawn) | . | . | 0 | . | . | 5 | . | .
C[C@]12CCC(=O)C[C@H]1CC[C@@H]1[C@@H]2CC[C@]2(C)C(=O)CC[C@@H]12 | 60* | 3 | 0 | 0 | . | 2 | 83 | 93
CC(C)Oc1cccc(NC(=O)c2cccn(Cc3ccc4c(c3)OC(F)(F)O4)c2=O)c1 | 96 | 0 | 0 | 0 | 34* | 1 | . | .
COc1ccc(-c2[nH]ncc2CNC(C)Cc2cccc(C)n2)cc1F (stereo not drawn) | 101 | 0 | 1 | 0 | 8 | 0 | . | .
CC(C(=O)Nc1ccc(Br)cc1C(=O)c1ccccc1)N1CCCCC1 (stereo not drawn) | 109 | 4 | -1 | 0 | 0 | 1 | . | .
SMILES | CR mimetic SO | IDE cell inh | Tb MetRS inh | Efflux pump inh | HDAC3 inhib | IDE cell activ | Superoxide pick | DHE fluor count | others
Fc1ccc(CN2CCN(c3ccc(Cl)cc3)CC2)cc1 | 82 | 1 | -1 | 0 | 4 | 2 | . | .
Cc1cccc(N2C(=O)NC(=O)/C(=C\c3cc(C)n(-c4sc5c(c4C#N)CCCC5)c3C)C2=O)c1C | 46* | -2 | 1 | 0 | . | 3 | . | .
O=C1NC(=O)C(=Cc2coc3ccccc3c2=O)C(=O)N1 | 87 | -1 | 0 | 0 | 4 | -3 | . | .
NCc1cc(=O)[nH]o1 | 88 | 5 | 0 | 0 | 2 | -2 | . | .
COc1ccc2c(c1OC)C(=O)OC2c1c(O)n(C2CCCCC2)c(=O)[nH]c1=O (stereo not drawn) | 87 | 0 | -1 | 0 | -1 | 1 | . | .
Cc1ccccc1N1C(=O)NC(=O)/C(=C/c2ccc(N3CCOCC3)o2)C1=O | 95 | 27* | -1 | 0 | 12 | -11 | . | . | IDE inh confirm=19*;HEK293 tox=3
C=CCN1C(=O)NC(=O)/C(=C/c2ccoc2)C1=O | 108 | 19* | -1 | 0 | -18 | -11 | . | . | IDE inh confirm=10;HEK293 tox=8
COc1ccc(CN2C(=O)NC(=O)/C(=C/c3ccoc3)C2=O)cc1 | 104 | 27* | 0 | 0 | 0 | -35 | . | . | IDE inh confirm=9;HEK293 tox=4
O=c1c2ccccc2nc(/C=C/c2ccccc2)n1-c1ccccc1O | 101 | -3 | 1 | 0 | -5 | 4 | . | .
c1ccc(N2[C@@H]3CC[C@H]2c2ccncc2C3)cc1 | . | . | 0 | . | . | . | . | .
c1ccc(C2(NC3=NCCO3)CCCCC2)cc1 | . | . | 0 | . | . | . | . | .
CC12CCC(=O)C=C1CCC1C2CCC2(C)C(O)(C(=O)CO)CCC12O (stereo not drawn) | . | . | 0 | . | . | 2 | . | .
Cc1cccc(-n2c(O)c(/C=C/C=Nc3ccccc3)c(=O)[nH]c2=O)c1 | 90 | 38* | 0 | 0 | 6 | -49 | . | . | IDE inh confirm=56*;HEK293 tox=8
